The source made the active and inactive calls. The calls are words filed in the database; no cut-off is given here.
Tests used:
T47D [1] = assay: Induction of polyploidy in human T47D cells at 1 umol/L incubated for 72 hrs by microscopic analysis relative to control; format: functional; conditions: dose 1 µmol/L, at 1 µM
Outline: (§1)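 Cells stained with Hema-3 and photographed under a light microscope with CCD camera. Polyploid cells scored as percent of the population.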

ZR-75-1 [2] = assay: Induction of polyploidy in human ZR-75-1 cells at 1 umol/L incubated for 72 hrs by microscopic analysis relative to control; format: functional; conditions: dose 1 µmol/L, at 1 µM; outline: as §1
ZR-75-1 [3] = assay: Induction of polyploidy in human ZR-75-1 cells with RON-/- by microscopic analysis; format: functional, cell-based
Outline: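 Cells (2 106 per 60-mm dish) transiently transfected for 48 hours with 1 nmol/L scrambled or RON-specific siRNA, with knockdown confirmed by anti-RON Western blot. […] Polyploidy monitored and photographed by microscopy, with untransfected and scrambled-siRNA cells as comparators.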

T47D [4] = assay: Induction of apoptosis in human T47D cells assessed as rate of apoptotic cell death at 5 umol/L by annexin V/PI staining based flow cytometry relative to control; format: functional; conditions: dose 5 µmol/L; at 5 µM
[5] = Cmax in athymic mouse xenografted with human GTL-16 cells upto 50 mg/kg, po qd for 14 days consecutively; format: ADME, organism-based; conditions: in vivo, time 14 day
ZR-75-1 [6] = assay: Cytotoxicity against human ZR-75-1 cells at 1 to 2.5 umol/L incubated for 72 hrs by MTS assay; format: functional, cell-based; conditions: dose 1-2.5 µmol/L
T47D [7] = assay: Cytotoxicity against human T47D cells at 1 to 2.5 umol/L incubated for 72 hrs by MTS assay; format: functional, cell-based; conditions: dose 1-2.5 µmol/L
MCF7 [8] = assay: Induction of apoptosis in human MCF7 cells assessed as viable cells at 5 umol/L incubated for 3 days by Annexin V/PI staining based flow cytometry (reference value: 98.1 %); format: functional; conditions: MCF7, 72 h, dose 5 µmol/L, time 3 day, read-out: Activity
ZR-75-1 [9] = assay: Induction of apoptosis in human ZR-75-1 cells assessed as rate of apoptotic cell death at 5 umol/L by annexin V/PI staining based flow cytometry relative to control; format: functional; conditions: dose 5 µmol/L; at 5 µM
MCF7 [10] = assay: Induction of apoptosis in human MCF7 cells assessed as late cells at 5 umol/L incubated for 3 days by Annexin V/PI staining based flow cytometry (reference value: 1.4 %); format: functional; conditions: dose 5 µmol/L; time 3 day; at 5 µM
T47D [11] = assay: Induction of polyploidy in human T47D cells at 5 uM incubated for 72 hrs by microscopic analysis; format: functional, cell-based; outline: as §1
T47D [12] = assay: Induction of cell cycle arrest at cytokinesis in human T47D cells at 5 umol/L preincubated for 24 hrs followed by extensive compound washout and subsequent culturing in compound-free media measured upto 120 mins by immunofluorescence staining based analysis; format: functional; conditions: dose 5.0 µmol/L
Outline: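 T-47D cells were treated at 37°C with 5 µmol/L for 24 h, washed extensively, then cultured in DMEM with 10% FBS for 30, 60 and 120 min. α- and γ-tubulin were detected by immunofluorescence with DAPI, imaged at 400×. The control was a 24 h preincubation with 5 µmol/L RO-3306. One of 2 experiments.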

[13] = Cmax in athymic mouse xenografted with human GTL-16 cells at 6.25 mg/kg, po qd for 14 days consecutively; format: ADME, organism-based; conditions: in vivo, time 14 day

CCOc1ccn(-c2ccc(F)cc2)c(=O)c1C(=O)Nc1ccc(Oc2ccnc(N)c2Cl)c(F)c1 [BMS-777607]
Activity (T47D [1]): 14% | Activity (ZR-75-1 [2]): 11% | Activity (ZR-75-1 [3]): Active | Activity (T47D [4]): 10.3% | Cmax [5]: 43.7 µM | Activity (ZR-75-1 [6]): inactive | Activity (T47D [7]): inactive | viability at 5 µM (MCF7 [8]): 97.3% | Activity (ZR-75-1 [9]): 9.7% | Activity (MCF7 [10]): 2% | Activity (T47D [11]): Active | Activity (T47D [12]): Active | Cmax [13]: 4.5 µM
